For the experiment, the target named is Protein-arginine deiminase type-4 (Homo sapiens) (UniProt Q9UM07). The experiment can be described thus: PAD4 enzyme inhibition potency, late-stage follow-up, biochemical, BAEE substrate, citrulline absorbance, 0-500 µM range (AID 588421). The following applies: recombinant PAD4, BAEE citrulline colorimetric absorbance. In short, it runs like this:
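Material – recombinant human PAD4 enzyme (protein-arginine deiminase 4) · Doses – Seven-point compound series spanning 0 to 500 µM · Times – 15 min preincubation (37 °C), 15 min reaction · Measured by – colorimetric absorbance of citrulline product at 540 nm · Evaluation – IC50 from activity fit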

The source made the active and inactive calls.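 Rule for the calls: active = IC50 at or below 1 µM; inactive = the rest.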

Sequence of Protein-arginine deiminase type-4 (Homo sapiens) (Q9UM07 whole entry, looked up): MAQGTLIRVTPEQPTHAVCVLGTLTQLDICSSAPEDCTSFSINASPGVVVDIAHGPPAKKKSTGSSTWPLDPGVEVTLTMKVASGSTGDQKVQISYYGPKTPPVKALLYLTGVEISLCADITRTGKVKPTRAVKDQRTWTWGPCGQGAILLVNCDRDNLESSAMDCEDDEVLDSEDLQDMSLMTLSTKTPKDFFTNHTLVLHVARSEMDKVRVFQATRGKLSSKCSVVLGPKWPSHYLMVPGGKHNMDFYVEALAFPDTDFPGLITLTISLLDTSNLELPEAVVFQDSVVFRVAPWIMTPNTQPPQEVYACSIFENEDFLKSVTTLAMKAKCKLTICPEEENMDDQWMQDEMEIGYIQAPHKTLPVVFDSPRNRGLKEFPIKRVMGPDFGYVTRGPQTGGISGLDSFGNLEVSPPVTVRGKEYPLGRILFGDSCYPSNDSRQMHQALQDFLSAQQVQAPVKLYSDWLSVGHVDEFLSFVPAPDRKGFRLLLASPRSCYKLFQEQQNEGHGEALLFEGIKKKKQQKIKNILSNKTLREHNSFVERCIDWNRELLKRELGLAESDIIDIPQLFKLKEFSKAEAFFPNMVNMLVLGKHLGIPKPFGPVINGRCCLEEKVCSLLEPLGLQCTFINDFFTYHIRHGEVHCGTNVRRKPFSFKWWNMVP

With `COC(=O)c1nc(C(=O)OC)c(NC(C)=O)c(-c2ccccc2Br)c1C`, the IC50 entry is “inactive”.

The values above are taken from PubChem BioAssay AID588421 (The Scripps Research Institute Molecular Screening Center, 2011).
